pKi: −log10 of the molar value. Converted amounts (≈) assume the structure as drawn.
Key:
rice = assay: Concentration that affords 90% control of blast disease on rice plants in greenhouse assay; format: functional
Summary of the method: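 Foliar greenhouse test on rice plants against blast disease; compounds applied over a range of concentrations, and the concentration giving 90% disease control was derived from the dose-response data.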

Scytalone dehydratase = biological target: T1, Scytalone dehydratase (Magnaporthe oryzae (strain 70-15 / FGSC 8958) (Rice blast fungus)(Pyricularia oryzae), UniProt P56221); parameters: species or system Pyricularia grisea
T1 sequence (P56221 whole entry): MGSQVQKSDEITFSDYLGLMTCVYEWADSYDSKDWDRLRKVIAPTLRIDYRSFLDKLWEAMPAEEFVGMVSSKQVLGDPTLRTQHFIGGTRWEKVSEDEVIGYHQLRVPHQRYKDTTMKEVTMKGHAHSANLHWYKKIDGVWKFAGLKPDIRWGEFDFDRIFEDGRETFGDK

SMILES	ED90 (rice)	pKi (Scytalone dehydratase)
CCC(C#N)C(=O)N[C@H](C)[C@@H](Oc1cc(Br)ccc1C#N)c1ccccc1 (stereo partly drawn)	50 µg/mL (≈ 117 µM)	10.47
CCC(C#N)C(=O)N[C@H](C)[C@@H](Oc1ccccc1C#N)c1ccccc1 (stereo partly drawn)	10 µg/mL (≈ 28.8 µM)	10.15
C[C@@H](NC(=O)C(C#N)C(C)(C)C)[C@@H](Oc1ccccc1C#N)c1ccccc1 (stereo partly drawn)	200 µg/mL (≈ 533 µM)	9.85
C[C@H](COc1cc(F)ccc1F)NC(=O)C(C#N)C1CC1 (stereo partly drawn)	50 µg/mL (≈ 170 µM)	8.96
CC(C)C(C#N)C(=O)N[C@H](C)[C@@H](Oc1cc(F)ccc1F)c1ccccc1 (stereo partly drawn)	100 µg/mL (≈ 269 µM)	10.12
C[C@@H](NC(=O)C(C#N)C1CC1)[C@@H](Oc1cc(F)ccc1F)c1ccccc1 (stereo partly drawn)	2 µg/mL (≈ 5.4 µM)	10.85
CCC(C#N)C(=O)N[C@H](C)[C@@H](Oc1cc(Cl)ccc1C#N)c1ccccc1 (stereo partly drawn)	10 µg/mL (≈ 26.2 µM)	10.51
C[C@H](COc1cc(F)ccc1F)NC(=O)[C@H](C#N)C(C)(C)C	–	10.70
C[C@H](COc1cc(F)ccc1F)NC(=O)C(C#N)C(C)(C)C (stereo partly drawn)	6 µg/mL (≈ 19.3 µM)	–
CC(C)C(C#N)C(=O)N[C@H](C)[C@@H](Oc1ccccc1C#N)c1ccccc1 (stereo partly drawn)	25 µg/mL (≈ 69.2 µM)	10.42
CC(C)C(C#N)C(=O)N[C@H](C)[C@@H](Oc1cc(F)ccc1C#N)c1ccccc1 (stereo partly drawn)	25 µg/mL (≈ 65.9 µM)	10.47
CCC(C#N)C(=O)N[C@H](C)[C@@H](Oc1cc(F)ccc1F)c1ccccc1 (stereo partly drawn)	2 µg/mL (≈ 5.58 µM)	10.70
CC(C)C(C#N)C(=O)N[C@H](C)COc1cc(F)ccc1F (stereo partly drawn)	10 µg/mL (≈ 33.7 µM)	9.57
CCC(C#N)C(=O)N[C@H](C)[C@@H](Oc1cc(F)ccc1C#N)c1ccccc1 (stereo partly drawn)	50 µg/mL (≈ 137 µM)	10.68
CCC(C#N)C(=O)N[C@H](C)COc1cc(F)ccc1F (stereo partly drawn)	> 200 µg/mL	8.26
